The record followed here is ChEMBL document CHEMBL4177552, “Synthesis and hyperpolarisation of eNOS substrates for quantification of NO production by 1H NMR spectroscopy” (Bioorg Med Chem, 2017).

In data set [1] the target is T1, Nitric oxide synthase 3 (Bos taurus) (UniProt P29473).
T1 sequence (whole entry): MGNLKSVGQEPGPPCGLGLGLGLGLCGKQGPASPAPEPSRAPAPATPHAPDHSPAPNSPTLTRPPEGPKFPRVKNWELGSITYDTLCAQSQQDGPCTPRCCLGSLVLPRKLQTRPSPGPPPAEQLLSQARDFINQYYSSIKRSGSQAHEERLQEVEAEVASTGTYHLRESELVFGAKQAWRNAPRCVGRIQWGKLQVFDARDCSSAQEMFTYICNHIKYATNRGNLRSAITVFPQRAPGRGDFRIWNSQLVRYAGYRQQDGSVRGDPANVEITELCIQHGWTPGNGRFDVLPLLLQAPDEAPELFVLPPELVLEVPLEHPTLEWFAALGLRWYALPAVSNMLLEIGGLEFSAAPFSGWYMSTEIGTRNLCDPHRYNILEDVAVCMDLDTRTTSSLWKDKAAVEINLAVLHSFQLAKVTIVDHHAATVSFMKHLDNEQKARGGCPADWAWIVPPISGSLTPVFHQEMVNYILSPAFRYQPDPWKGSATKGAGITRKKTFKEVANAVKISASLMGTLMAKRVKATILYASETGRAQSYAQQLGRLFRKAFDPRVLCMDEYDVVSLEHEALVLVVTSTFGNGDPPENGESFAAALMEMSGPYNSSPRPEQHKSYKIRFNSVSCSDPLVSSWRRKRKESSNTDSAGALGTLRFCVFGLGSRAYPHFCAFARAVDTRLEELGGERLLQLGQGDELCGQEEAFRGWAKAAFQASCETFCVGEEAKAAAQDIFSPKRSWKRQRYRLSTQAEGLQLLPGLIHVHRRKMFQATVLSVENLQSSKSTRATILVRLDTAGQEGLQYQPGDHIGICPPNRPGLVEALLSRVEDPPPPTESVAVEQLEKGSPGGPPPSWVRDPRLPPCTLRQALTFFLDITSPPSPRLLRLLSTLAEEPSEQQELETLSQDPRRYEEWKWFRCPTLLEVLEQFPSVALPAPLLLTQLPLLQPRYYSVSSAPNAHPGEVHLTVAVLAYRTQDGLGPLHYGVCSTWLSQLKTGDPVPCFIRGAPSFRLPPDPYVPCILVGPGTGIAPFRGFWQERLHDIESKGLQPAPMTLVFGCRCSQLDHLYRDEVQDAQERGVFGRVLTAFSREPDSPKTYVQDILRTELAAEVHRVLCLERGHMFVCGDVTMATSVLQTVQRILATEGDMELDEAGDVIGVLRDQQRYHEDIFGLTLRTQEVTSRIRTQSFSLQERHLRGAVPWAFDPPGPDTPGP
In words: Substrate activity at recombinant bovine eNOS assessed as enzyme mediated nitrite production after 40 mins by Griess reagent base LDH assay. The gist of the method:
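Run for 40 min alongside an l-arginine positive control and a negative control. Stopped with ice-cold 20 mM HEPES pH 5.5, 2 mM EDTA, 2 mM EGTA. NO-derived nitrite quantified by Griess colorimetry (nitrate/nitrite LDH method).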
Background: The Griess reaction detects nitrite, a stable product of nitric oxide.

Data set [2] is described as follows: Drug metabolism is PBS buffer assessed as compound conversion after 3 hrs by 1H NMR spectroscopy.

Where a SMILES comes first, the peptide text is derived from it.

As for `N=C(N)NCCC[C@H](N)C(=O)O`, the Activity in data set [1] turned out to be 25 µM.

Take `N=C(N)NCCC[C@H](N)C(=O)NCc1ccncc1`: the Activity in data set [1] was 48 µM.

Turning to `CC(NC(=O)[C@@H](N)CCCNC(=N)N)c1cccnc1` (stereo partly drawn), the Activity in data set [1] is 26 µM.

In the case of `CN(Cc1ccncc1)C(=O)[C@@H](N)CCCNC(=N)N`, the Activity in data set [1] worked out at 21 µM.

Turning to `CC(NC(=O)[C@@H](N)CCCNC(=N)N)c1ccncc1` (stereo partly drawn), in data set [1], the Activity came to 20 µM.

On to `N=C(N)NCCC[C@H](N)C(=O)N[C@@H](Cc1cccnc1)C(=O)O` (HELM PEPTIDE1{R.[O=C(O)[C@H](Cc1cccnc1)N[*:1]]}$$$$V2.0), for which the Activity in data set [1] amounted to 38 µM.

As to `N=C(N)NCCC[C@H](N)C(=O)NCc1cccnc1`, the Activity in data set [1] was 22 µM.

`N=C(N)NCCC[C@H](N)C(=O)Nc1ccncc1`: in data set [1], the Activity worked out at 22 µM. For the same compound, the degraded at 3 h in data set [2] stood at 41%.

For `N/C(=N\O)NCCCCC(=O)NCc1ccncc1`, in data set [1], the Activity came out at 29 µM.

As to `CN(Cc1cccnc1)C(=O)[C@@H](N)CCCNC(=N)N`, the Activity in data set [1] amounted to 23 µM.

On to `N/C(=N\O)NCCC[C@H](N)C(=O)NCc1ccncc1`, for which the Activity in data set [1] was 26 µM.

On to `CC(=O)N[C@@H](CCCN/C(N)=N/O)C(=O)NCc1ccncc1`, for which the Activity in data set [1] worked out at 27 µM.
